Data reported in PMC7641749 (Nucleic Acids Research, 2020).

B1: Deletion of the N-terminus of DGCR8 (1–275 aa): DGCR8 with deletion of 1–275 aa (protein, UniProt Q8WYQ5 276-773, looked up, fragment)
chain: DGETSVQPMMTKIKTVLKSRGRPPTEPLPDGWIMTFHNSGVPVYLHRESRVVTWSRPYFLGTGSIRKHDPPLSSIPCLHYKKMKDNEEREQSSDLTPSGDVSPVKPLSRSAELEFPLDEPDSMGADPGPPDEKDPLGAEAAPGALGQVKAKVEVCKDESVDLEEFRSYLEKRFDFEQVTVKKFRTWAERRQFNREMKRKQAESERPILPANQKLITLSVQDAPTKKEFVINPNGKSEVCILHEYMQRVLKVRPVYNFFECENPSEPFGASVTIDGVTYGSGTASSKKLAKNKAARATLEILIPDFVKQTSEEKPKDSEELEYFNHISIEDSRVYELTSKAGLLSPYQILHECLKRNHGMGDTSIKFEVVPGKNQKSEYVMACGKHTVRGWCKNKRVGKQLASQKILQLLHPHVKNWGSLLRMYGRESSKMVKQETSDKSVIELQQYAKKNKPNLHILSKLQEEMKRLAEEREETRKKPKMSIVASAQPGGEPLCTVDV
B2: DGΔ96–115: 96–115 aa of DGCR8 was removed (protein)
chain: METDESPSPLPCGPAGEAVMESRARPFQALPREQSPPPPLQTSSGAEVMDVGSGGDGQSELPAEDPFNFYGASLLSKGSFSKGRLLIDPNCSGHSKDVKISVSFTESCRSKDRKVLYTGAERDVRAECGLLLSPVSGDVHACPFGGSVGDGVGIGGESADKKDEENELDQEKRVEYAVLDELEDFTDNLELDEEGAGGFTAKAIVQRDRVDEEALNFPYEDDFDNDVDALLEEGLCAPKKRRTEEKYGGDSDHPSDGETSVQPMMTKIKTVLKSRGRPPTEPLPDGWIMTFHNSGVPVYLHRESRVVTWSRPYFLGTGSIRKHDPPLSSIPCLHYKKMKDNEEREQSSDLTPSGDVSPVKPLSRSAELEFPLDEPDSMGADPGPPDEKDPLGAEAAPGALGQVKAKVEVCKDESVDLEEFRSYLEKRFDFEQVTVKKFRTWAERRQFNREMKRKQAESERPILPANQKLITLSVQDAPTKKEFVINPNGKSEVCILHEYMQRVLKVRPVYNFFECENPSEPFGASVTIDGVTYGSGTASSKKLAKNKAARATLEILIPDFVKQTSEEKPKDSEELEYFNHISIEDSRVYELTSKAGLLSPYQILHECLKRNHGMGDTSIKFEVVPGKNQKSEYVMACGKHTVRGWCKNKRVGKQLASQKILQLLHPHVKNWGSLLRMYGRESSKMVKQETSDKSVIELQQYAKKNKPNLHILSKLQEEMKRLAEEREETRKKPKMSIVASAQPGGEPLCTVDV
B3: DG115–773: 1–114 aa of DGCR8 was deleted (protein)
chain: LKDVKISVSFTESCRSKDRKVLYTGAERDVRAECGLLLSPVSGDVHACPFGGSVGDGVGIGGESADKKDEENELDQEKRVEYAVLDELEDFTDNLELDEEGAGGFTAKAIVQRDRVDEEALNFPYEDDFDNDVDALLEEGLCAPKKRRTEEKYGGDSDHPSDGETSVQPMMTKIKTVLKSRGRPPTEPLPDGWIMTFHNSGVPVYLHRESRVVTWSRPYFLGTGSIRKHDPPLSSIPCLHYKKMKDNEEREQSSDLTPSGDVSPVKPLSRSAELEFPLDEPDSMGADPGPPDEKDPLGAEAAPGALGQVKAKVEVCKDESVDLEEFRSYLEKRFDFEQVTVKKFRTWAERRQFNREMKRKQAESERPILPANQKLITLSVQDAPTKKEFVINPNGKSEVCILHEYMQRVLKVRPVYNFFECENPSEPFGASVTIDGVTYGSGTASSKKLAKNKAARATLEILIPDFVKQTSEEKPKDSEELEYFNHISIEDSRVYELTSKAGLLSPYQILHECLKRNHGMGDTSIKFEVVPGKNQKSEYVMACGKHTVRGWCKNKRVGKQLASQKILQLLHPHVKNWGSLLRMYGRESSKMVKQETSDKSVIELQQYAKKNKPNLHILSKLQEEMKRLAEEREETRKKPKMSIVASAQPGGEPLCTVDV
B4: DG_Ala mut: V105A/F108A/L112A/L114A/L115A (protein)
chain: METDESPSPLPCGPAGEAVMESRARPFQALPREQSPPPPLQTSSGAEVMDVGSGGDGQSELPAEDPFNFYGASLLSKGSFSKGRLLIDPNCSGHSPRTARHAPAARKASPDAKAAKDVKISVSFTESCRSKDRKVLYTGAERDVRAECGLLLSPVSGDVHACPFGGSVGDGVGIGGESADKKDEENELDQEKRVEYAVLDELEDFTDNLELDEEGAGGFTAKAIVQRDRVDEEALNFPYEDDFDNDVDALLEEGLCAPKKRRTEEKYGGDSDHPSDGETSVQPMMTKIKTVLKSRGRPPTEPLPDGWIMTFHNSGVPVYLHRESRVVTWSRPYFLGTGSIRKHDPPLSSIPCLHYKKMKDNEEREQSSDLTPSGDVSPVKPLSRSAELEFPLDEPDSMGADPGPPDEKDPLGAEAAPGALGQVKAKVEVCKDESVDLEEFRSYLEKRFDFEQVTVKKFRTWAERRQFNREMKRKQAESERPILPANQKLITLSVQDAPTKKEFVINPNGKSEVCILHEYMQRVLKVRPVYNFFECENPSEPFGASVTIDGVTYGSGTASSKKLAKNKAARATLEILIPDFVKQTSEEKPKDSEELEYFNHISIEDSRVYELTSKAGLLSPYQILHECLKRNHGMGDTSIKFEVVPGKNQKSEYVMACGKHTVRGWCKNKRVGKQLASQKILQLLHPHVKNWGSLLRMYGRESSKMVKQETSDKSVIELQQYAKKNKPNLHILSKLQEEMKRLAEEREETRKKPKMSIVASAQPGGEPLCTVDV

Tested on: ERH
Experiment: Co-immunoprecipitation and Western blot of DGCR8 mutants and fragments with ERH
Format: binding, human
Settings: co-IP / Western blot, overexpressed DGCR8 mutants, HEK293E, RNase A
In short: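 HEK293E cells at 50% confluence were transfected with 5 μg total of Flag-, HA- or myc-tagged plasmids using branched/linear PEI (1:1) and harvested after 2 days. Anti-Flag, anti-HA or protein G-bound anti-myc beads were incubated with lysate 1–2 h at 4°C, washed three times and eluted in SDS buffer for western blot.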

Question: For B1, which “interaction with ERH” value is on record?
Answer: abrogated the interaction

Question: With B2 as the molecule, how does the “interaction with ERH” value read?
Answer: could not pull down ERH

Question: B3 was tested. Which “interaction with ERH” value did it give?
Answer: could not pull down ERH

Question: For B4, which “interaction with ERH” value is on record?
Answer: impaired in ERH binding
